An excerpt weighted towards active compounds, which were near 3.4% of everything screened.
HMGR II inh = E. faecalis class II HMG-CoA reductase inhibition; purified E. faecalis HMGR, NADPH absorbance 340 nm kinetic; inhibition, % at 10 µM; 190,000 compounds, 0.41% hits; AID 1066;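 active = inhibition above a set limit, the median over all tested compounds plus 3 SD, cut at about 9.5% in these data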;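 note: enzyme runs in reverse so mevalonate oxidation gives rising NADPH absorbance; 0% = complete reaction with DMSO and 100% = background rate lacking mevalonate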
Wee1 stabilizer = blocks degradation of human Wee1 kinase; HeLa Luc-Wee1K328M stability, luciferase luminescence; 100% = proteasome inhibitor MG132 effect; reporter increase, % at 5 µM; 220,000 compounds, 1.2% hits; AID 1321;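 active = activation above the mean of all tested compounds plus 3 SD, set per screening run, cut at about 8.8% in these data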;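 note: cells exposed to compound for 20 h before luminescence read; 0% = DMSO alone and 100% = MG132 at 30 µM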
PHOSPHO1 block = PHOSPHO1 (human) inhibition; recombinant PHOSPHO1, absorbance phosphatase assay; inhibition, % at 13.3 µM; 290,000 compounds, 1.1% hits; AID 1565; in the data active = inhibition above about 60%
Target sequence (Q8TCT1 whole entry, looked up): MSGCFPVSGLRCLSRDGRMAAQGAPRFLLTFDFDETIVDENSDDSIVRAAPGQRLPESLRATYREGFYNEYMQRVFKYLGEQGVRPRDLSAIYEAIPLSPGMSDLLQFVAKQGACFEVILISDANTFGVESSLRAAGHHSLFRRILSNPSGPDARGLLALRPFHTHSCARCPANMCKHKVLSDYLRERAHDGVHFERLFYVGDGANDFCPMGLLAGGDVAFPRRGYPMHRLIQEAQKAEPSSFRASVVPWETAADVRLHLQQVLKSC
Runt-CBFb FRET = blocks binding of human RUNX1 Runt domain to CBFb. Q01196+Q13951. Cerulean-Runt/Venus-CBFb FRET ratio 530/480, 1 h. inhibition, % at 20 µM. 220,000 compounds, 0.46% hits;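 active = inhibition over about 50% at 20 µM in the single-dose screen, limit read from the data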;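 note: 0% = DMSO wells and 100% = excess unlabeled CBFb competitor control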
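System: Cerulean-labeled Runt domain protein | Quantity: 100 nM of each labeled protein | Schedule: 1 h compound exposure, room temperature | Detection: Fluorescence energy transfer, 422 nm excitation, 530/480 nm emission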
Runt-SMMHC FRET = blocks binding of human RUNX1 Runt domain to CBFb-SMMHC; Cerulean-Runt/Venus-CBFb-SMMHC FRET ratio 530/480, 1 h; AID 1434; 220,000 compounds, 0.74% hits; inhibition, % at 20 µM;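 active = mean inhibition across duplicate retests at 20 µM reaching about 50%, limit read from the data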;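 note: 0% = DMSO wells and 100% = wells with excess untagged CBFb-SMMHC; inhibitors lower the FRET ratio by blocking Runt binding to CBFb-SMMHC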
RanGTP-Imp inh = inhibitors of RanGTP-importin-beta interaction, primary screen, biochemical, FRET, CFP-Ran, YFP-importin-beta, homogeneous | cell-free CFP-Ran/YFP-importin-beta FRET ratio | inhibition, % (test concentration not listed) | 300,000 compounds, 1.1% hits | AID 2216;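 active = more than half of the replicate wells show a fall in the fluorescence ratio signal beyond about 16%, limit read from the data, passing the limit was not always enough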;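 note: 0% = DMSO wells and 100% = Ran loaded with GDP instead of GTP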
YIC counter = counter-screen YIC FRET for RanGTP-importin-beta inhibitors; AID 435026; Purified YIC probe, intramolecular FRET ratio YFP/CFP; shares compounds with RanGTP-Imp inh; 1,000 compounds, 40% hits; IC50, µM;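 active = fitted half-maximal inhibitory concentration no more than tenfold above the top dose tested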
Numbers without * were called inactive; ? = inconclusive; . = no result given.

SMILES	HMGR II inh	Wee1 stabilizer	PHOSPHO1 block	Runt-CBFb FRET	Runt-SMMHC FRET	RanGTP-Imp inh	YIC counter
O=[N+]([O-])c1cccc(-c2n[nH]c(=S)n2-c2ccc(Br)cc2)c1	-2	0	8	1	13	23*	>50
Cc1ccc(CNC(=O)C2CCC(=O)N(Cc3cccc(C(F)(F)F)c3)C2)o1 (centres undefined)	.	.	4	.	.	7	.
CCC1(c2ccccc2)NC(=S)N(c2ccc(C)c(C)c2)N1 (centres undefined)	-3	1	21	18	7	0	.
Cc1ccc(-n2c(=O)c(C#N)cc3c(=O)n4ccccc4nc32)cc1	-5	2	6	19	60*	44*	0.72*
COCC(=O)NCCNc1nc2ccc(C)cc2cc1C	-3	-1	13	-2	1	5	.
CC(=O)Nc1cccc(C(=O)N/N=C/c2ccc(F)cc2)c1	-1	2	-15	-2	0	22*	>50
CCN(C(=O)c1cc2ccccc2oc1=O)c1ccccc1	-1	-1	-34	-1	0	-1	.
CCOc1ccc(C2N(c3ccc(OC)cc3)C(=O)C3CCCN32)cc1OC (centres undefined)	-1	-3	-11	1	-3	5	.
CCn1c(=N)c(C(=O)OC)cc2c(=O)n3ccccc3nc21	.	.	3	27	40	.	.
N#Cc1ccc(-c2ccc(OCC(O)CN3CCCCC3)cc2)cc1 (centres undefined)	.	.	.	.	.	-1	.
Cc1cc(CNC(=O)COc2ccc(F)cc2)c2ccccc2n1	-5	1	38	0	-1	18*	>50
CC1CCN(S(=O)(=O)c2cccc(C(=O)NC3CCCC3)c2)CC1	.	.	41	.	.	2	.
O=C(Cc1ccccc1)NNc1c2ccccc2nc2ccccc12	0	-2	39	17	20	34*	>50
COc1ccccc1CN1CC(C(=O)NC2(c3ccccc3)CC2)CCC1=O (centres undefined)	.	.	26	.	.	1	.
O=C(/C=C/c1ccc[nH]1)c1ccc(F)cc1	-9	1	30	28	3	28*	25*
Cc1cccc(OCC(=O)NNc2c3ccccc3nc3ccccc23)c1	-5	1	0	10	15	33*	>50
COc1ccc(-c2nnc3sc(-c4ccco4)nn23)cc1OC	0	-1	-23	13	2	2	.
O=c1[nH]c(-[n+]2ccc3ccccc3c2)c(/C=N/N=C(\[O-])c2ccccc2)s1	.	.	10	.	.	25*	>50
COc1cccc(C(=O)/C=C/Nc2cc(C)ccc2O)c1	-5	5	32	-6	-32	30*	>50
CN(C)c1ccc(/C=C(\NC(=O)c2ccccc2)C(=O)NCc2ccncc2)cc1	.	.	32	.	.	23*	>50
C[C@H]1CN([C@@H](C)CO)C(=O)c2cccc(NC(=O)c3ccc(-c4nccs4)cc3)c2O[C@H]1CN(C)C(=O)Nc1ccccc1	.	.	.	.	.	.	>50
Cc1onc(-c2c(F)cccc2Cl)c1C(=O)OCC(=O)c1c[nH]c2ccccc12	.	2	40	-1	-3	-2	.
NC1=C(c2ccc([N+](=O)[O-])cc2)C(=O)CO1	4	1	-23	3	-3	0	.
COc1ccccc1N1C(=S)NC2CS(=O)(=O)CC21 (centres undefined)	.	-2	4	0	-1	1	.
O=C(Cc1cc(=O)oc2cc(O)ccc12)NCC1CCC(C(=O)O)CC1 (centres undefined)	3	1	0	108*	62*	32*	9.8*
SMILES	HMGR II inh	Wee1 stabilizer	PHOSPHO1 block	Runt-CBFb FRET	Runt-SMMHC FRET	RanGTP-Imp inh	YIC counter
CC1CCCC(C)N1CC(O)Cn1c2ccccc2c2ccccc21 (centres undefined)	.	.	39	.	.	-5	.
COc1ccccc1N1CCN(CC(=O)c2ccc3ccn(C(C)=O)c3c2)CC1	-6	-3	-5	3	2	1	.
Cc1[nH]c2ccccc2c1C(=O)C(C)OC(=O)C1CCC1 (centres undefined)	.	.	.	.	.	1	.
CN(CC(=O)Nc1ccccc1Br)Cc1nc2ccccc2c(=O)[nH]1	0	-1	54	0	2	-1	.
COc1ccccc1C(=O)c1cc2ccc(O)cc2oc1=O	0	-1	-7	114*	127*	55*	7.1*
O=C(CCN1C(=O)c2ccccc2C1=O)Nc1ccccc1C(F)(F)F	.	.	28	.	.	?	.
Cc1cc(S(=O)(=O)N2CCN(c3c(C)cccc3C)CC2)ccc1F	-1	-3	-5	1	-5	22*	>50
c1ccc(C2=NN(c3ccccc3)C(c3ccco3)C2)cc1 (centres undefined)	-4	-4	30	6	3	-7	.
COC(=O)COc1ccc2c(c1)O/C(=C\c1ccco1)C2=O	.	.	28	.	.	18*	29*
CC(C)(C)n1cnc2cc(NCc3ccc(Br)cc3)ccc21	.	.	32	.	.	23*	>50
Cc1cc(Cl)ccc1C(=O)C1CCCN(C(=O)c2n[nH]c3c2CCCC3)C1 (centres undefined)	-2	-2	35	-2	1	21*	>50
Oc1ccc(/C=N/Nc2cc(N3CCOCC3)nc(N3CCOCC3)n2)cc1	.	1	.	.	.	22*	>50
CCOC(=O)c1ccc(NC(=O)CSc2nc(C)nc3c2c(=O)n(C)c(=O)n3C)cc1	4	3	-23	-18	0	19*	>50
CCCCCC(=O)Nc1nc(C)c(-c2csc(Nc3ccc(Cl)cc3)n2)s1	0	2	-143	5	4	8	.
CN(C)C=NC(=O)c1cc(C(=O)c2ccc(C(C)(C)C)cc2)c[nH]1	-3	0	23	0	2	27*	>50
CCOc1ccccc1NC1=CC(=O)CC(c2ccccc2)C1 (centres undefined)	-1	-2	6	-2	-8	24*	>50
CCC(=O)c1ccc(OC(=O)N2CCOCC2)cc1	.	.	.	.	.	-2	.
COC(=O)c1ccc(/C=C(\C#N)C(=O)NC(C)c2ccccc2)cc1 (centres undefined)	1	4	-12	2	3	.	.
COCCNC(=O)C(C)OC(=O)c1cc2occc2n1C (centres undefined)	-3	-1	10	2	0	19*	>50
C/C(=N\Nc1nccnc1Cl)c1ccc(O)c(C)c1	.	.	14	.	.	3	.
CC(Oc1cccc2ccccc12)C(=O)N/N=C/c1cccnc1 (centres undefined)	.	.	-12	.	.	7	.
